Activity calls are given as the source filed them. No cut-off for these calls is given here.
How the values were obtained:
Orexin receptor type 2 = biological target: T1, Orexin receptor type 2 (Homo sapiens, UniProt O43614); assay: Antagonist activity at human OX2 receptor expressed in CHO cells assessed as inhibition of calcium mobilization by FLIPR assay; format: functional, cell-based
T1 sequence (O43614 whole entry): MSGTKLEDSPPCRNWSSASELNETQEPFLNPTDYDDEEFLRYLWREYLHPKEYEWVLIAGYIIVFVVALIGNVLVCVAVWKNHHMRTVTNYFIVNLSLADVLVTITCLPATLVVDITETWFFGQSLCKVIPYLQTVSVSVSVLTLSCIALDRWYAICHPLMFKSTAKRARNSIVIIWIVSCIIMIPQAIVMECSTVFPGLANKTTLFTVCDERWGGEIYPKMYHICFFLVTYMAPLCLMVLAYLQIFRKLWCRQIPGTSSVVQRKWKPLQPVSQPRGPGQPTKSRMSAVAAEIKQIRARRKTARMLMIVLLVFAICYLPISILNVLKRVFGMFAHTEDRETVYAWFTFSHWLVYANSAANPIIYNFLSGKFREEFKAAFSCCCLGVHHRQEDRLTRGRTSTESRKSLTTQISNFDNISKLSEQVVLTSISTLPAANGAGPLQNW
How it was run: (§1)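 CHO cells stably bearing human OX1 or OX2 receptor, plated and loaded at 37 °C, 5% CO2 with fluo-3 AM calcium dye, then washed. Test antagonists added at varying concentrations before orexin A challenge; intracellular Ca2+ rise followed as fluorescence change on FLIPR. IC50 taken as concentration giving 50% inhibition of agonist response.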

[1] = biological target: T2, Orexin/Hypocretin receptor type 1 (Homo sapiens, UniProt O43613); assay: Antagonist activity at human OX1 receptor expressed in CHO cells assessed as inhibition of calcium mobilization by FLIPR assay; format: functional, cell-based; how it was run: as §1
T2 sequence (O43613 whole entry): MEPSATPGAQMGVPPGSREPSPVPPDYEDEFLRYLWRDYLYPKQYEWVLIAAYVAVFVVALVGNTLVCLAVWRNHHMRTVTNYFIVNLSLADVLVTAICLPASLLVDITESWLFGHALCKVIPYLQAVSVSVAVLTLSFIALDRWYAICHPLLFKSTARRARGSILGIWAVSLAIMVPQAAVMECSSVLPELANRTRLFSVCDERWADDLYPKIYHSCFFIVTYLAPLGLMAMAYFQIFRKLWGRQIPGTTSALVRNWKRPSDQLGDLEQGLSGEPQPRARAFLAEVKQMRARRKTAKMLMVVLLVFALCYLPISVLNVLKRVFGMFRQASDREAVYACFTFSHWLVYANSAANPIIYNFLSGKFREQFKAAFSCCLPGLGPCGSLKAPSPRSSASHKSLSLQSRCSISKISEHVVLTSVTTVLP

Rattus norvegicus [2] = assay: Somnolence activity in Wistar rat assessed as home cage activity in dark at 100 mg/kg, po over 12 hrs night period by radiotelemetric assay; format: functional, organism-based; set-up: dose 100 mg/kg
How it was run: (§2)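 Adult male Wistar rats carrying radiotelemetric implants; single oral dose 100 mg/kg in 100% PEG-400 given at dark (active) phase onset. EEG, EMG, home cage activity and body temperature recorded, effects integrated over following 12-h night. Crossover design, groups of 7 or 8, washout of at least 4 days; paired t-test; means ± SEM.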

Rattus norvegicus [3] = assay: Somnolence activity in Wistar rat assessed as time spent in non-rapid eye movement sleep at 100 mg/kg, po over 12 hrs night period by radiotelemetric assay; format: functional, organism-based; set-up: dose 100 mg/kg; how it was run: as §2
Rattus norvegicus [4] = assay: Somnolence activity in Wistar rat assessed as time spent in rapid eye movement sleep at 100 mg/kg, po over 12 hrs night period by radiotelemetric assay; format: functional; how it was run: as §2
Rattus norvegicus [5] = assay: Somnolence activity in Wistar rat assessed as time spent in active wake at 100 mg/kg, po over 12 hrs night period by radiotelemetric assay; format: functional, organism-based; set-up: dose 100 mg/kg; how it was run: as §2

## CCc1ccc(CC[C@@H]2c3c(C)nn(CC)c3CCN2[C@@H](C(=O)NC)c2ccccc2)cc1
Orexin receptor type 2
  IC50: 0.174 µM
[1]
  IC50: 1.42 µM

## CCn1nc(C)c2c1CCN([C@@H](C(=O)NC)c1ccccc1)[C@H]2CCc1ccc(C)c(C)c1
Rattus norvegicus [2]
  Activity: Active
Rattus norvegicus [3]
  Activity: Active
Rattus norvegicus [4]
  Activity: 15%
Rattus norvegicus [5]
  Activity: Active

## CCn1nc(C)c2c1CCN(C(C(=O)NC)c1ccccc1)C2CCc1ccccc1F (mixture of isomers)
Orexin receptor type 2
  IC50: 0.022 µM
[1]
  IC50: 0.669 µM

## CCn1nc(C)c2c1CCN([C@@H](C(=O)NC)c1ccccc1)[C@H]2CCc1ccc(C(F)(F)F)cc1
Orexin receptor type 2
  IC50: 0.003 µM
[1]
  IC50: 0.128 µM

## CCc1ccc(CC[C@H]2c3c(C)nn(CC)c3CCN2[C@@H](C(=O)NC)c2ccccc2)cc1
Orexin receptor type 2
  IC50: 0.003 µM
[1]
  IC50: 0.063 µM

## CCn1nc(C)c2c1CCN(C(C(=O)NC)c1ccccc1)C2CCc1ccccc1C (mixture of isomers)
Orexin receptor type 2
  IC50: 0.021 µM
[1]
  IC50: 1.03 µM

## CCn1nc(C)c2c1CCN(C(C(=O)NC)c1ccccc1)C2CCc1ccc(OC)cc1 (mixture of isomers)
Orexin receptor type 2
  IC50: 0.219 µM
[1]
  IC50: 10 µM

## CCn1nc(C)c2c1CCN([C@@H](C(=O)NC)c1ccccc1)[C@H]2CCc1ccc(C(C)C)cc1
Orexin receptor type 2
  IC50: 0.009 µM
[1]
  IC50: 0.161 µM

## CCn1nc(C)c2c1CCN(C(C(=O)NC)c1ccccc1)C2CCc1cccc(C)c1 (mixture of isomers)
Orexin receptor type 2
  IC50: 0.019 µM
[1]
  IC50: 0.18 µM

## CCn1nc(C)c2c1CCN([C@@H](C(=O)NC)c1ccccc1)[C@H]2CCc1cc(F)c(C(F)(F)F)c(F)c1
Rattus norvegicus [2]
  Activity: Active
Rattus norvegicus [3]
  Activity: Active
Rattus norvegicus [4]
  Activity: 8%

## CCn1nc(C)c2c1CCN(C(C(=O)NC)c1ccccc1)C2Cc1ccc(C(F)(F)F)cc1 (mixture of isomers)
Orexin receptor type 2
  IC50: 0.025 µM
[1]
  IC50: 0.769 µM

## CCn1nc(C)c2c1CCN(C(C(=O)NC)c1ccccc1)C2CCc1ccc(Cl)cc1 (mixture of isomers)
Orexin receptor type 2
  IC50: 0.012 µM
[1]
  IC50: 0.993 µM

## CCn1nc(C)c2c1CCN(C(C(=O)NC)c1ccccc1)C2CCc1cccc(C(F)(F)F)c1 (mixture of isomers)
Orexin receptor type 2
  IC50: 0.007 µM
[1]
  IC50: 0.358 µM

## CCn1nc(C)c2c1CCN(C(C(=O)NC)c1ccccc1)C2CCc1ccc(C)cc1 (mixture of isomers)
Orexin receptor type 2
  IC50: 0.006 µM
[1]
  IC50: 0.108 µM

## CCn1nc(C)c2c1CCN(C(C(=O)NC)c1ccccc1)C2CCc1cccc(F)c1 (mixture of isomers)
Orexin receptor type 2
  IC50: 0.01 µM
[1]
  IC50: 0.402 µM

## CCn1nc(C)c2c1CCN([C@@H](C(=O)NC)c1ccccc1)[C@H]2COc1ccc(C)cc1
Orexin receptor type 2
  IC50: 0.019 µM
[1]
  IC50: 10 µM

## CCn1nc(C)c2c1CCN([C@@H](C(=O)NC)c1ccccc1)[C@@H]2CCc1ccc(C(C)C)cc1
Orexin receptor type 2
  IC50: 0.179 µM
[1]
  IC50: 1.92 µM

Source: ChEMBL document CHEMBL1154972, “Novel pyrazolo-tetrahydropyridines as potent orexin receptor antagonists” (Bioorg Med Chem Lett, 2010)
